{"source": "ChEMBL document CHEMBL5705889", "about": "“Novel mutant-selective EGFR kinase inhibitors against EGFR T790M” (Nature, 2009)", "key": {"[1]": {"tested_on": "HCC827", "experiment": "cells", "assay_type": "functional, cell-based", "details": "Homo sapiens, HCC827, 72 h"}, "[2]": {"tested_on": "Calu-3", "experiment": "cells", "assay_type": "functional, cell-based", "details": "Homo sapiens, Calu-3, 72 h"}, "[3]": {"experiment": "cells", "assay_type": "functional, cell-based", "details": "Homo sapiens, NCI-H1781, 72 h"}, "[4]": {"tested_on": "BaF3", "experiment": "cells", "assay_type": "functional, cell-based", "details": "Mus musculus, BaF3, 72 h"}, "[5]": {"tested_on": "BaF3", "experiment": "cells", "assay_type": "functional, cell-based", "details": "Mus musculus, BaF3, 72 h", "remark": "listed apart in the source"}, "[6]": {"tested_on": "BaF3", "experiment": "cells", "assay_type": "functional, cell-based", "details": "Mus musculus, BaF3, 72 h", "remark": "listed apart in the source"}, "[7]": {"tested_on": "BaF3", "experiment": "cells", "assay_type": "functional, cell-based", "details": "Mus musculus, BaF3, 72 h", "remark": "listed apart in the source"}, "[8]": {"tested_on": "BaF3", "experiment": "cells", "assay_type": "functional, cell-based", "details": "Mus musculus, BaF3, 72 h", "remark": "listed apart in the source"}, "[9]": {"tested_on": "BaF3", "experiment": "cells", "assay_type": "functional, cell-based", "details": "Mus musculus, BaF3, 72 h", "remark": "listed apart in the source"}, "[10]": {"target": "T1, Epidermal growth factor receptor (Homo sapiens, UniProt P00533)", "T1 sequence (P00533 whole entry)": "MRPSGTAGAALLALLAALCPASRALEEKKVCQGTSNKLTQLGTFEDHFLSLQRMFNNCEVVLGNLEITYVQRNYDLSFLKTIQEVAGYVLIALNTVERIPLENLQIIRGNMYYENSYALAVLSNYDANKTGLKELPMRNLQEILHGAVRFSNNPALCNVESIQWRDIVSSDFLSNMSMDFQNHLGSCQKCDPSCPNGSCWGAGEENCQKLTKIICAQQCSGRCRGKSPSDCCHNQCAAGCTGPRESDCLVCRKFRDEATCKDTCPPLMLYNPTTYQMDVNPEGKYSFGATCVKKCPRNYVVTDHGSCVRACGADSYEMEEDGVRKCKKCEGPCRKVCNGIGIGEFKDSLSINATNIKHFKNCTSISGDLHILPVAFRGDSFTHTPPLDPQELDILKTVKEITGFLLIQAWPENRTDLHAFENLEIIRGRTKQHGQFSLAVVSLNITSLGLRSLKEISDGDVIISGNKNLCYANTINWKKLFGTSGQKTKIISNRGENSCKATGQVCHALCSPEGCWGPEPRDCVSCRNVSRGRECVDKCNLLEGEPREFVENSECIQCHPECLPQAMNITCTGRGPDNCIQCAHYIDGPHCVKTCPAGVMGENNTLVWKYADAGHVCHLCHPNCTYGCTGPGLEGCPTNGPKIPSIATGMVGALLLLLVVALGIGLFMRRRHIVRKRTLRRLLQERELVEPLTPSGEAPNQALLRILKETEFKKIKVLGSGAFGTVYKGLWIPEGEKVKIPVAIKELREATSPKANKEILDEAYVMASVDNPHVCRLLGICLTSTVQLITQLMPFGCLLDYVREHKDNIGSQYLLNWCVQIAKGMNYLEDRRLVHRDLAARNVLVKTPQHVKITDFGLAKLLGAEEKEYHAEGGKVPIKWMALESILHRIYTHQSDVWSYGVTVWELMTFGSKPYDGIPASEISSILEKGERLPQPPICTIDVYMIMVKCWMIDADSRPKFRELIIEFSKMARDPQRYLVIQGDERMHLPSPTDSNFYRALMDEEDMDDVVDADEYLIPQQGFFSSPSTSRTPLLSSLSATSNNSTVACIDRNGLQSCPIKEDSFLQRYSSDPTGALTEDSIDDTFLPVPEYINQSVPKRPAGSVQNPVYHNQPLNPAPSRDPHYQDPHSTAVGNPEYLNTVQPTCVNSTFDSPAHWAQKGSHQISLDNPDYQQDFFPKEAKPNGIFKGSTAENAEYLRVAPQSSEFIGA", "experiment": "Inhibition of EGFR phosphorylation in human PC9 Gefitinib-resistant (GR) cells at 0.01 to 1 uM incubated for 16 hrs by immunoblot analysis", "assay_type": "cell-based", "details": "PC9 Gefitinib-resistant (GR) cell, dose 0.01-1 µM"}, "[11]": {"target": "RAC-alpha serine/threonine-protein kinase (Homo sapiens) (UniProt P31749)", "sequence (P31749 whole entry)": "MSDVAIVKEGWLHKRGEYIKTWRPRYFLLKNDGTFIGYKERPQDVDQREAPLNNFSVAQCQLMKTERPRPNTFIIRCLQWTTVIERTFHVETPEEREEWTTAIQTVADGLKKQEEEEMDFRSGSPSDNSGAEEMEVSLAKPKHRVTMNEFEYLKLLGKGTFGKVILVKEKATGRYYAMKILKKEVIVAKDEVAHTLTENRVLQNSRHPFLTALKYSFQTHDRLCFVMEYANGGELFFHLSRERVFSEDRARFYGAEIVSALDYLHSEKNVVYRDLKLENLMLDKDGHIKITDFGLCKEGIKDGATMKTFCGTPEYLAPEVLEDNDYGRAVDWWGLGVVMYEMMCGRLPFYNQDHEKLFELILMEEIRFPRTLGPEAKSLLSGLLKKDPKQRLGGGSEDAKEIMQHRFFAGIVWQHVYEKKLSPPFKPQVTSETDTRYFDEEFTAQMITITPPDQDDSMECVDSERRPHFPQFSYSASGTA", "experiment": "Inhibition of AKT phosphorylation in human PC9 Gefitinib-resistant (GR) cells at 0.01 to 1 uM incubated for 16 hrs by immunoblot analysis", "assay_type": "cell-based", "details": "PC9 Gefitinib-resistant (GR) cell, dose 0.01-1 µM"}, "[12]": {"target": "T1, Epidermal growth factor receptor", "experiment": "Inhibition of EGFR phosphorylation in human NCI-H1975 cells at 0.01 to 1 uM incubated for 16 hrs by immunoblot analysis", "assay_type": "cell-based", "details": "dose 0.01-1 µM"}, "[13]": {"target": "RAC-alpha serine/threonine-protein kinase (Homo sapiens) (UniProt P31749)", "experiment": "Inhibition of AKT phosphorylation in human NCI-H1975 cells at 0.01 to 1 uM incubated for 16 hrs by immunoblot analysis", "assay_type": "cell-based", "details": "dose 0.01-1 µM"}, "[14]": {"target": "Tyrosine-protein kinase BTK (Homo sapiens, UniProt Q06187)", "sequence (Q06187 whole entry)": "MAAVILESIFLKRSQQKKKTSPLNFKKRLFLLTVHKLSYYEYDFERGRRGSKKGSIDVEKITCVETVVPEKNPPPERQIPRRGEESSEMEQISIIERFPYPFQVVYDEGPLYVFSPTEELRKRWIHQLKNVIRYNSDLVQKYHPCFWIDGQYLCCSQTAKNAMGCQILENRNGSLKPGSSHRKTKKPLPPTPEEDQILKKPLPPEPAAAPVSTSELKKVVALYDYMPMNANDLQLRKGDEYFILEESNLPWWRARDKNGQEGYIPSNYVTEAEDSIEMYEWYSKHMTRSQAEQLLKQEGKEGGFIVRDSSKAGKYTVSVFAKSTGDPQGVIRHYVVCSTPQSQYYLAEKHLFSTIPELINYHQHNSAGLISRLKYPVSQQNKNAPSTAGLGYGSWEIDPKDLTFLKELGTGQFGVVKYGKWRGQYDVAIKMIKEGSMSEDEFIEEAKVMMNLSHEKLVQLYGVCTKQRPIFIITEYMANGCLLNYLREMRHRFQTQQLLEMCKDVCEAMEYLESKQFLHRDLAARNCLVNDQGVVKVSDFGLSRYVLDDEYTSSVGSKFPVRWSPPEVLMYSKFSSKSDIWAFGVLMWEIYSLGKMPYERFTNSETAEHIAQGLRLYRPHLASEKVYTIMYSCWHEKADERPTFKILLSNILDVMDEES", "experiment": "Binding affinity to BTK (unknown origin) assessed as dissociation constant"}, "[15]": {"target": "Serine/threonine-protein kinase DCLK3 (Homo sapiens, UniProt Q9C098)", "sequence (Q9C098 whole entry)": "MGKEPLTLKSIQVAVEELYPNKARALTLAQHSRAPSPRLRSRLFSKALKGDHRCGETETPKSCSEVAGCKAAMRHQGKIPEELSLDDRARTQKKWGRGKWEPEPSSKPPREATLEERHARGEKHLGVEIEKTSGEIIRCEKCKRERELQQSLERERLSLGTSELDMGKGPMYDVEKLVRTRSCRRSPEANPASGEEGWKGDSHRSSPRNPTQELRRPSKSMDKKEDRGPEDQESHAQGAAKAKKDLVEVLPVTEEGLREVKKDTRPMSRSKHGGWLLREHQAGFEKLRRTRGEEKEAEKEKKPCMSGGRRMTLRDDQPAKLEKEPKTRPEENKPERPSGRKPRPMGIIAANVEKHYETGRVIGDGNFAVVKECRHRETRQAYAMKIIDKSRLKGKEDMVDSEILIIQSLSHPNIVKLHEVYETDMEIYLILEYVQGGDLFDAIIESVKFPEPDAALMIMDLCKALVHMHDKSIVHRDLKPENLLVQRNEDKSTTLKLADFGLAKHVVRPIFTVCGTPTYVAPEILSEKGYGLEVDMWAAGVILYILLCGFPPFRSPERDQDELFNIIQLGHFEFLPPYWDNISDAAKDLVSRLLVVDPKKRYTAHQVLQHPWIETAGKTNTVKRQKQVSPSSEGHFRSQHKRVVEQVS", "experiment": "Binding affinity to DCAMKL3 (unknown origin) assessed as dissociation constant"}, "[16]": {"target": "Focal adhesion kinase 1 (Homo sapiens, UniProt Q05397)", "experiment": "Binding affinity to FAK (unknown origin) assessed as dissociation constant"}, "[17]": {"target": "NUAK family SNF1-like kinase 2 (Homo sapiens, UniProt Q9H093)", "sequence (Q9H093 whole entry)": "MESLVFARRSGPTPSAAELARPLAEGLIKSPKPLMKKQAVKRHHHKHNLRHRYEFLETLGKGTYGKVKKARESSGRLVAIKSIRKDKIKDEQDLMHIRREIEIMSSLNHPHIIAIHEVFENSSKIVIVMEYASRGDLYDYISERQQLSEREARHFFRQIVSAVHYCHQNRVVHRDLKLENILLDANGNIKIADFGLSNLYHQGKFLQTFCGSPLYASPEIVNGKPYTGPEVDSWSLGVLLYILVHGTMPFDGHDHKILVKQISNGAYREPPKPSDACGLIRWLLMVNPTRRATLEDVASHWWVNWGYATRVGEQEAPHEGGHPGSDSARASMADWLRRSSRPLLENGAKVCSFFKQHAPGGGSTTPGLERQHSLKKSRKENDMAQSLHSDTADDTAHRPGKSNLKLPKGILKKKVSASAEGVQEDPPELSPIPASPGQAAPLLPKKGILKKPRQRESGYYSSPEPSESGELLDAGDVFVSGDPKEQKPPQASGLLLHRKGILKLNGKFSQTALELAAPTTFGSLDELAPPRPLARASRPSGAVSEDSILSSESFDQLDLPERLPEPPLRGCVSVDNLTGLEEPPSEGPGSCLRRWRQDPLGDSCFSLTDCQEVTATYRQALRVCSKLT", "experiment": "Binding affinity to SNARK (unknown origin) assessed as dissociation constant"}, "[18]": {"target": "Tyrosine-protein kinase JAK2 (Homo sapiens, UniProt O60674)", "sequence (O60674 whole entry, looked up, the tested form may be a part)": "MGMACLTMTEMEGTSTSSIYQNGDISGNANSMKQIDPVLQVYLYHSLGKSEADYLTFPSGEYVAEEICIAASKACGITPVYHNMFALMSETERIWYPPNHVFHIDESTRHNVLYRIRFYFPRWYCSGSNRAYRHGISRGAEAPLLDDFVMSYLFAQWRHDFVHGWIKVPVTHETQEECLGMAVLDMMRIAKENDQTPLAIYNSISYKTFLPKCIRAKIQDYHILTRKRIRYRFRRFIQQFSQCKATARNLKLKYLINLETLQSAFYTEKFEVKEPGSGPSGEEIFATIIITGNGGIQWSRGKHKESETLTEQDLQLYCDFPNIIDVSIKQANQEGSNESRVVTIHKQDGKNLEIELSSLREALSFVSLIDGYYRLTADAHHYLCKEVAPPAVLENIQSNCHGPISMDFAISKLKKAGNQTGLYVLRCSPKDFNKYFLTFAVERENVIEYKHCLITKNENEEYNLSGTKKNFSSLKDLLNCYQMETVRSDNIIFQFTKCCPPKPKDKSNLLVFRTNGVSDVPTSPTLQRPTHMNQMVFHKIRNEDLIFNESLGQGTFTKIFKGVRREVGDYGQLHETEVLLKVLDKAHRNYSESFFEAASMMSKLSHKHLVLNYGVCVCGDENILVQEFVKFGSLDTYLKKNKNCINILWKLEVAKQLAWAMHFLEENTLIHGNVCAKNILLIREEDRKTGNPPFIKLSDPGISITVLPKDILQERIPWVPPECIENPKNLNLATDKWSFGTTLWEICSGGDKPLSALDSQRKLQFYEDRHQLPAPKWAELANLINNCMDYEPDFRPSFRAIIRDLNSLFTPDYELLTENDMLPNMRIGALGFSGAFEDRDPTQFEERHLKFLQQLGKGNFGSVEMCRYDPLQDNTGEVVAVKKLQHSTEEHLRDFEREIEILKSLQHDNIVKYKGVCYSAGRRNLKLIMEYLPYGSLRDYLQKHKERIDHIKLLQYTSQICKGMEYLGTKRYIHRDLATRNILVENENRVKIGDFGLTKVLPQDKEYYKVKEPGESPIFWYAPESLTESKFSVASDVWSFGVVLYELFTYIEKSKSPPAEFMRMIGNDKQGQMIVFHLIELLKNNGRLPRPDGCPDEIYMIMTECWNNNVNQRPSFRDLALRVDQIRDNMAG", "experiment": "Inhibition of TEL fused JAK2 (unknown origin) transformed in mouse BaF3 cells", "assay_type": "cell-based"}, "[19]": {"experiment": "AUC(0 to infinity) in mouse at 1 mg/kg, iv administered as single dose", "assay_type": "ADME, organism-based", "details": "in vivo"}, "[20]": {"experiment": "MRT in mouse at 1 mg/kg, iv administered as single dose", "assay_type": "ADME, organism-based", "details": "in vivo"}, "[21]": {"experiment": "AUC(0 to t) in mouse at 10 mg/kg, po administered as single dose", "assay_type": "ADME, organism-based", "details": "in vivo"}, "[22]": {"experiment": "MRT in mouse at 10 mg/kg, po administered as single dose", "assay_type": "ADME, organism-based", "details": "in vivo"}, "[23]": {"experiment": "Drug concentration in mouse plasma at 1 mg/kg, iv administered as single dose and measured after 0.5 hrs", "assay_type": "ADME, organism-based"}, "[24]": {"experiment": "Drug concentration in mouse plasma at 1 mg/kg, iv administered as single dose and measured after 8 hrs", "assay_type": "ADME, organism-based"}, "[25]": {"experiment": "Drug concentration in mouse plasma at 10 mg/kg, po administered as single dose and measured after 2 hrs", "assay_type": "ADME, organism-based"}, "[26]": {"experiment": "Drug concentration in mouse plasma at 10 mg/kg, po administered as single dose and measured after 4 hrs", "assay_type": "ADME, organism-based"}, "[27]": {"experiment": "Drug concentration in mouse plasma at 10 mg/kg, po administered as single dose and measured after 6 hrs", "assay_type": "ADME, organism-based"}, "[28]": {"tested_on": "Mus musculus", "experiment": "In vivo inhibition of ERK1/2 phosphorylation in transgenic mouse harboring EGFR del E746_A750/T790M mutant at 2.5 to 25 mg/kg administered as two doses separated by 16 hours by immunoblot analysis", "assay_type": "functional, organism-based", "details": "dose 2.5-25 mg/kg", "outline": "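Transgenic mice gavaged with compound in 10% 1-methyl-2-pyrrolidinone:90% PEG-300 vehicle; phosphorylation assessed in tissue by immunoblotting per standard protocols.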"}, "[29]": {"tested_on": "Mus musculus", "experiment": "In vivo inhibition of EGFR phosphorylation in transgenic mouse harboring EGFR L858R/T790M mutant at 2.5 to 25 mg/kg administered as two doses separated by 16 hours by immunoblot analysis", "assay_type": "functional, organism-based", "details": "dose 2.5-25 mg/kg"}, "[30]": {"tested_on": "Mus musculus", "experiment": "In vivo antitumor activity in transgenic mouse harboring EGFR delE746_A750/T790M mutant assessed as decrease in Ki67 positive cells at 25 mg/kg administered via gavage for 2 weeks by immunohistochemical analysis", "assay_type": "functional, organism-based", "outline": "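Transgenic EGFR T790M mutant mice were given daily gavage at 25mg/kg in 10% 1-methyl-2-pyrrolidinone:90% PEG-300 vehicle, alongside vehicle-alone controls. Tumor tissue was immunostained by standard protocols, and TUNEL-positive and Ki67-positive cells were counted.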"}, "[31]": {"tested_on": "Mus musculus", "experiment": "In vivo antitumor activity in transgenic mouse harboring EGFR L858R/T790M mutant assessed as tumor regression at 25 mg/kg, administered via gavage for 2 weeks", "assay_type": "functional, organism-based", "outline": "(§1)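 Inducible bitransgenic mice carrying EGFR T790M/L858R or exon19 deletion-T790M were dosed by daily gavage at 25mg/kg. The vehicle was 10% 1-methyl-2-pyrrolidinone:90% PEG-300, and the control group received vehicle alone. Tumor response was followed by MRI scanning.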"}, "[32]": {"tested_on": "Mus musculus", "experiment": "In vivo antitumor activity in transgenic mouse harboring EGFR Del19/T790M mutant assessed as tumor regression at 25 mg/kg, administered via gavage for 2 weeks", "assay_type": "functional, organism-based", "outline": "as §1"}, "[33]": {"tested_on": "Mus musculus", "experiment": "Invivo antitumor activity in transgenic mouse harboring EGFR del19/T790M mutant assessed as reduction in nodule remnants in tumor at 25 mg/kg administered via gavage for 2 weeks by H&E staining based analysis", "assay_type": "functional, organism-based", "outline": "(§2)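 EGFR-TL (L858R/T790M) or exon19 deletion-T790M (TD) inducible bitransgenic mice dosed by oral gavage daily at 25 mg/kg; vehicle 10% 1-methyl-2-pyrrolidinone:90% PEG-300. Tumors followed by MRI; lung histology by standard protocols.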"}, "[34]": {"tested_on": "Mus musculus", "experiment": "Invivo antitumor activity in transgenic mouse harboring EGFR del19/T790M mutant assessed as increase in fibrosis at 25 mg/kg administered via gavage for 2 weeks by H&E staining based analysis", "assay_type": "functional, organism-based", "outline": "as §2"}, "[35]": {"tested_on": "BaF3", "experiment": "Prevention of EGFR T790M mutant development in mouse BaF3 cells harboring delE746_A750 mutant assessed as reduction in resistant clones with T790M mutant at 0.001 to 1 uM", "assay_type": "functional, cell-based", "details": "dose 0.001-1 µM", "outline": "(§3)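 Ba/F3 cells with EGFR L858R or delE746_A750 mutagenized with N-ethyl-N-nitrosourea, then expanded in 100 nM or 1 μM inhibitor; resistant clones isolated and characterized for EGFR T790M.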"}, "[36]": {"tested_on": "BaF3", "experiment": "Prevention of EGFR T790M mutant development in mouse BaF3 cells harboring L858R mutant assessed as reduction in resistant clones with T790M mutant at 0.001 to 1 uM", "assay_type": "functional, cell-based", "details": "dose 0.001-1 µM", "outline": "as §3"}}, "note": "The source made the active and inactive calls. No cut-off for these calls is given here.", "data": [{"smiles": "C=CC(=O)Nc1cccc(Oc2nc(Nc3ccc(N4CCN(C)CC4)cc3OC)ncc2Cl)c1", "values": [{"measurement": "IC50", "setting": "[1]", "value": 0.005, "unit": "µM"}, {"measurement": "IC50", "setting": "[2]", "value": 1.96, "unit": "µM"}, {"measurement": "IC50", "setting": "[3]", "value": 1.51, "unit": "µM"}, {"measurement": "IC50", "setting": "[4]", "value": 0.002, "unit": "µM"}, {"measurement": "IC50", "setting": "[5]", "value": "> 3.3", "unit": "µM"}, {"measurement": "IC50", "setting": "[6]", "value": 0.003, "unit": "µM"}, {"measurement": "IC50", "setting": "[7]", "value": 0.002, "unit": "µM"}, {"measurement": "IC50", "setting": "[8]", "value": "> 3.3", "unit": "µM"}, {"measurement": "IC50", "setting": "[9]", "value": 0.035, "unit": "µM"}, {"measurement": "inhibition", "setting": "[10]", "value": "Active"}, {"measurement": "inhibition", "setting": "[11]", "value": "Active"}, {"measurement": "inhibition", "setting": "[12]", "value": "Active"}, {"measurement": "inhibition", "setting": "[13]", "value": "Active"}, {"measurement": "Kd", "setting": "[14]", "value": 0.036, "unit": "µM"}, {"measurement": "Kd", "setting": "[15]", "value": 0.91, "unit": "µM"}, {"measurement": "Kd", "setting": "[16]", "value": 0.078, "unit": "µM"}, {"measurement": "Kd", "setting": "[17]", "value": 0.01, "unit": "µM"}, {"measurement": "IC50", "setting": "[18]", "value": 3.76, "unit": "µM"}, {"measurement": "AUC(0-inf)", "setting": "[19]", "value": 976, "unit": "ng·h/mL"}, {"measurement": "MRT", "setting": "[20]", "value": 1.51, "unit": "h"}, {"measurement": "AUC(0-t)", "setting": "[21]", "value": 2390, "unit": "ng·h/mL"}, {"measurement": "MRT", "setting": "[22]", "value": 3.98, "unit": "h"}, {"measurement": "concentration at 0.5 h", "setting": "[23]", "value": 451, "unit": "ng/mL"}, {"measurement": "concentration at 8 h", "setting": "[24]", "value": 8, "unit": "ng/mL"}, {"measurement": "concentration at 2 h", "setting": "[25]", "value": 422, "unit": "ng/mL"}, {"measurement": "concentration at 4 h", "setting": "[26]", "value": 214, "unit": "ng/mL"}, {"measurement": "concentration at 6 h", "setting": "[27]", "value": 140, "unit": "ng/mL"}, {"measurement": "inhibition", "setting": "[28]", "value": "Active"}, {"measurement": "inhibition", "setting": "[29]", "value": "Active"}, {"measurement": "Activity", "setting": "[30]", "value": "Active"}, {"measurement": "Activity", "setting": "[31]", "value": "Active"}, {"measurement": "Activity", "setting": "[32]", "value": "Active"}, {"measurement": "Activity", "setting": "[33]", "value": "Active"}, {"measurement": "Activity", "setting": "[34]", "value": "Active"}, {"measurement": "Activity", "setting": "[35]", "value": "Active"}, {"measurement": "Activity", "setting": "[36]", "value": "Active"}]}]}
